From ChEMBL document CHEMBL1153411, “Comparing anti-HIV, antibacterial, antifungal, micellar, and cytotoxic properties of tricarboxylato dendritic amphiphiles” (Bioorg Med Chem, 2009)
Converted amounts (≈) assume the structure as drawn.

Experiments:
[1] = tested on: Human immunodeficiency virus 1; assay: Antiviral activity against HIV1 3B with X4 trophism infected in human HeLa cells after 2 hrs by beta-galactosidase reporter gene assay; assay type: functional, organism-based; conditions: Human immunodeficiency virus 1, 3B
In short: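 CD4+, LTR-driven β-galactosidase HeLa cells exposed 2 h to HIV-1 IIIB plus serial compound dilutions. Virus and compound then washed out and cells cultured 48 h in RPMI 1640/10% FBS at 37 °C, 5% CO2. Lysate β-galactosidase measured by chemiluminescence, with virus-only wells as 100% infection. EC50 by linear regression; SD ±10%.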

[2] = Critical micelle concentration in aqueous potassium hydroxide by conductivity measurement; assay type: physicochemical; conditions: buffer
In short: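 Measured in potassium hydroxide solutions at high pH so that only the trianion is present. Solutions stirred during conductivity measurement. CMC taken by least-squares fits of the linear portions of conductivity-versus-concentration plots on either side of the break.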

[3] = Ratio of EC50 for human HeLa cells to EC50 for HIV1 3B infected in human HeLa cells
Candida albicans = assay: Antifungal activity against Candida albicans; assay type: functional
In short: (§1)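 Whole-cell growth-inhibition assays against L. plantarum or C. albicans, compounds added from aqueous triethanolamine stocks. Activity expressed as MIC99, the concentration giving complete inhibition of growth. Error ±1 twofold dilution.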

[4] = Slope of log critical micelle concentration versus chain length n in aqueous potassium hydroxide by conductivity measurement; conditions: buffer
[5] = Critical micelle concentration in aqueous triethanalamine at pH 8.0 to 9.5 by fluorescence spectra measurement; conditions: buffer
[6] = Cytotoxicity against human epithelial cells by MTT assay; assay type: cell-based; conditions: Epithelial cell
In short: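 Same HeLa cells and same conditions as the infection assay, on a separate plate without virus. Viability measured by MTT reduction. EC50 by linear regression; SD ±10%.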

[7] = tested on: Lactiplantibacillus plantarum; assay: Antibacterial activity against Lactobacillus plantarum; assay type: functional; in short: as §1
Neisseria gonorrhoeae = assay: Antibacterial activity against Neisseria gonorrhoeae ATCC 31426 after 4 days by broth microdilution method; assay type: functional; conditions: ATCC 31426, 96 h
In short: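 Strain ATCC 31426 from chocolate agar (1% hemoglobin) colonies, grown 4 d in GC broth at 37 °C in an anaerobic jar with CO2 generator. Cells taken up in buffered saline gelatin and allowed to settle 4 h. Broth microdilution over 6.25 mg/mL down to 0.55 µg/mL. Plates incubated 4 d at 37 °C, in triplicate. MIC is the lowest concentration giving prominent visible decrease in turbidity; ±1 twofold dilution.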

[8] = Critical micelle concentration in aqueous triethanalamine using drop shape analysis by surface tension measurement; assay type: physicochemical; conditions: buffer
In short: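 Surface tension from pendent drops on an 18-gauge needle in triethanolamine/water 0.9% (wt/vol), with solution pH 8.0–9.5. Drop kept in a cuvette holding aqueous triethanolamine to maintain humidity, and camera magnification calibrated from needle tip width. CMC from the break in surface tension versus log concentration.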

[9] = Safety index, ratio of EC50 for human epithelial cells to MIC99 for Candida albicans; assay type: toxicity, cell-based, Epithelial cell
[10] = Safety ratio of critical micelle concentration in aqueous potassium hydroxide to MIC99 for Candida albicans; assay type: toxicity; conditions: buffer
[11] = Safety ratio of critical micelle concentration in aqueous triethanalamine at pH 7.4 to MIC99 for Candida albicans; assay type: toxicity; conditions: aqueous triethanolamine
[12] = Critical micelle concentration in aqueous triethanalamine at pH 6.4 by fluorescence spectra measurement; assay type: physicochemical
In short: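 Measured in triethanolamine/water 0.9% (wt/vol) with pH adjusted to 7.4 or 6.4, using pyrene as micelle probe. Mixtures shaken at least 24 h. Excitation 334 nm, bandpasses 5/2.5 nm. CMC from emission intensities of the I1 (373 nm) and I3 (384 nm) peaks.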

[13] = Solubility of compound in phosphate buffer at pH 7.2; assay type: physicochemical
[14] = Solubility of compound in triethanolamine solution; assay type: physicochemical

SMILES	EC50 [1] [µM]	CMC [2] [µM]	Ratio EC50 [3]	MIC99 (Candida albicans) [µM]	slope of logCMC vs n [4]	CMC [5] [µM]	EC50 [6] [µM]	MIC99 [7] [µM]	MIC99 (Neisseria gonorrhoeae) [µM]	CMC [8] [µM]	selectivity ratio [9]	Ratio [10]	selectivity ratio [11]	CMC [12] [µM]	solubility [13] [µM]	solubility [14] [µM]
CCCCCCCCCCCCCCCCCCNC(=O)NC(CCC(=O)O)(CCC(=O)O)CCC(=O)O	240	330	1.2	1400 (≈ 760 µg/mL)	-0.3	2300	280	1400 (≈ 760 µg/mL)	130 (≈ 70.6 µg/mL)	2200						
CCCCCCCCCCCCCCCCCCCCCCNC(=O)NC(CCC(=O)O)(CCC(=O)O)CCC(=O)O	120	40	2.2	2700 (≈ 1620 µg/mL)	-0.3	400	260	940 (≈ 563 µg/mL)	120 (≈ 71.9 µg/mL)	340						
CCCCCCCCCCCCCCCCNC(=O)NC(CCC(=O)O)(CCC(=O)O)CCC(=O)O	180	2300	1.9	47 (≈ 24.2 µg/mL)	-0.3	7100	350	6000 (≈ 3090 µg/mL)	2800 (≈ 1440 µg/mL)	4900	7	49	83	480		
CCCCCCCCCCCCCCCCCCCCNC(=O)NC(CCC(=O)O)(CCC(=O)O)CCC(=O)O	130	120	1.6	2800 (≈ 1600 µg/mL)	-0.3	1300	210	1400 (≈ 799 µg/mL)	120 (≈ 68.5 µg/mL)	1400						
CCCCCCCCCCCCCCNC(=O)NC(CCC(=O)O)(CCC(=O)O)CCC(=O)O	270	8400	1.1	1600 (≈ 779 µg/mL)	-0.3			6400 (≈ 3110 µg/mL)	12000 (≈ 5840 µg/mL)							
CCCCCCCCCCCCCCCCCC(=O)NC(CCC(=O)O)(CCC(=O)O)CCC(=O)O		71		280 (≈ 144 µg/mL)	-0.175	11000		540 (≈ 277 µg/mL)	2700 (≈ 1390 µg/mL)	11000						
CCCCCCCCCCCCCCCCCCCCCCOC(=O)NC(CCC(=O)O)(CCC(=O)O)CCC(=O)O	110		3.3	1300 (≈ 780 µg/mL)		330	360	1300 (≈ 780 µg/mL)	120 (≈ 72 µg/mL)	320						
CCCCCCCCCCCCCC(=O)NC(CCC(=O)O)(CCC(=O)O)CCC(=O)O	740	3500		610 (≈ 279 µg/mL)	-0.175		300	610 (≈ 279 µg/mL)	12000 (≈ 5490 µg/mL)							
CCCCCCCCCCCCCCCC(=O)NC(CCC(=O)O)(CCC(=O)O)CCC(=O)O	230	1500	4	290 (≈ 141 µg/mL)	-0.175	18000	940	570 (≈ 277 µg/mL)	12000 (≈ 5830 µg/mL)	17000					6900 (≈ 3350 µg/mL)	
CCCCCCCCCCCCCCCCCCCCCC(=O)NC(CCC(=O)O)(CCC(=O)O)CCC(=O)O	130	13		7.7 (≈ 4.39 µg/mL)	-0.175	1500	250	490 (≈ 279 µg/mL)	120 (≈ 68.4 µg/mL)	2000	32	1.7	52	150	79 (≈ 45 µg/mL)	> 22000
CCCCCCCCCCCCCCOC(=O)NC(CCC(=O)O)(CCC(=O)O)CCC(=O)O	370		1.7	1600 (≈ 780 µg/mL)			620	6400 (≈ 3120 µg/mL)	580 (≈ 283 µg/mL)							
CCCCCCCCCCCCCCCCCCCC(=O)NC(CCC(=O)O)(CCC(=O)O)CCC(=O)O	170	34		16 (≈ 8.67 µg/mL)	-0.175	3200	340	520 (≈ 282 µg/mL)	130 (≈ 70.4 µg/mL)	3000	21	2	10			
CCCCCCCCCCCCCCCCOC(=O)NC(CCC(=O)O)(CCC(=O)O)CCC(=O)O	170		2.6	47 (≈ 24.2 µg/mL)		6400	440	6000 (≈ 3090 µg/mL)	280 (≈ 144 µg/mL)	6800						
CCCCCCCCCCCCCCCCCCOC(=O)NC(CCC(=O)O)(CCC(=O)O)CCC(=O)O	130		2.7	180 (≈ 97.9 µg/mL)		2700	350	1400 (≈ 761 µg/mL)	65 (≈ 35.3 µg/mL)	2800						
CCCCCCCCCCCCCCCCCCCCOC(=O)NC(CCC(=O)O)(CCC(=O)O)CCC(=O)O	130		2.2	1400 (≈ 801 µg/mL)		800	280	1400 (≈ 801 µg/mL)	120 (≈ 68.6 µg/mL)	500						
